Test [1] has as its target Serine/threonine-protein kinase N2 (Homo sapiens) (UniProt Q16513). Briefly: Competitive binding affinity to PKN2 (unknown origin) at 10 uM in presence of ATP relative to control. An outline of the steps:
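In vitro ATP-site competition binding assay across a diverse panel of 128 kinases, with compound tested at a single concentration. Kinase selectivity scores (S15) were calculated from the panel profiles.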

Test [2] concerns the target T1, Serine/threonine-protein kinase D1 (Homo sapiens) (UniProt Q15139).
T1 sequence (whole entry): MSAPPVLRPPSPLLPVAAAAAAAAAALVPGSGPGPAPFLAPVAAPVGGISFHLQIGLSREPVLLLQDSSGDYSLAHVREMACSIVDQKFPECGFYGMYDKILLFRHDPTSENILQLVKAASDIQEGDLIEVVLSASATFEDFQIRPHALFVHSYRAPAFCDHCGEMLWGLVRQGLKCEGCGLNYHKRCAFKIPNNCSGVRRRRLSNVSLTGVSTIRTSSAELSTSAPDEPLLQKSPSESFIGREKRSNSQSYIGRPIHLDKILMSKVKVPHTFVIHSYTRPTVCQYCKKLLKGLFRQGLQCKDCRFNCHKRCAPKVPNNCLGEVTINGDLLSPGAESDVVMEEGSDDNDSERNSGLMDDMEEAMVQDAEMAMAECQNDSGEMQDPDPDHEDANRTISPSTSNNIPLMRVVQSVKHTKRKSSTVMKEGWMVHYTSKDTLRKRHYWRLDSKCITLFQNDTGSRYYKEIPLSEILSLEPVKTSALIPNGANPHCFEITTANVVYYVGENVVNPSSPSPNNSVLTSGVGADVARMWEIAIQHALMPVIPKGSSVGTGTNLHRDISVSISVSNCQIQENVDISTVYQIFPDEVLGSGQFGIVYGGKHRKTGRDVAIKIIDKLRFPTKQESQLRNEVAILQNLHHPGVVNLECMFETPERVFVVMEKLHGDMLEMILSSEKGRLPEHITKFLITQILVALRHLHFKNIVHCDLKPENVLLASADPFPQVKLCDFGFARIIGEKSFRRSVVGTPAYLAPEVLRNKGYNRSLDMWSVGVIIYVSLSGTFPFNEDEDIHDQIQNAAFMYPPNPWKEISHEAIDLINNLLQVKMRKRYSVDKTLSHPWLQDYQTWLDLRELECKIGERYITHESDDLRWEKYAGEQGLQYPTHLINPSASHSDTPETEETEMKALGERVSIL
Put plainly: Competitive binding affinity to PRKD1 (unknown origin) at 10 uM in presence of ATP relative to control.

The target in test [3] is Proto-oncogene tyrosine-protein kinase receptor Ret (Homo sapiens) (UniProt P07949). Put plainly: Competitive binding affinity to RET (unknown origin) at 10 uM in presence of ATP relative to control.
Sequence of Proto-oncogene tyrosine-protein kinase receptor Ret (Homo sapiens) (P07949 whole entry): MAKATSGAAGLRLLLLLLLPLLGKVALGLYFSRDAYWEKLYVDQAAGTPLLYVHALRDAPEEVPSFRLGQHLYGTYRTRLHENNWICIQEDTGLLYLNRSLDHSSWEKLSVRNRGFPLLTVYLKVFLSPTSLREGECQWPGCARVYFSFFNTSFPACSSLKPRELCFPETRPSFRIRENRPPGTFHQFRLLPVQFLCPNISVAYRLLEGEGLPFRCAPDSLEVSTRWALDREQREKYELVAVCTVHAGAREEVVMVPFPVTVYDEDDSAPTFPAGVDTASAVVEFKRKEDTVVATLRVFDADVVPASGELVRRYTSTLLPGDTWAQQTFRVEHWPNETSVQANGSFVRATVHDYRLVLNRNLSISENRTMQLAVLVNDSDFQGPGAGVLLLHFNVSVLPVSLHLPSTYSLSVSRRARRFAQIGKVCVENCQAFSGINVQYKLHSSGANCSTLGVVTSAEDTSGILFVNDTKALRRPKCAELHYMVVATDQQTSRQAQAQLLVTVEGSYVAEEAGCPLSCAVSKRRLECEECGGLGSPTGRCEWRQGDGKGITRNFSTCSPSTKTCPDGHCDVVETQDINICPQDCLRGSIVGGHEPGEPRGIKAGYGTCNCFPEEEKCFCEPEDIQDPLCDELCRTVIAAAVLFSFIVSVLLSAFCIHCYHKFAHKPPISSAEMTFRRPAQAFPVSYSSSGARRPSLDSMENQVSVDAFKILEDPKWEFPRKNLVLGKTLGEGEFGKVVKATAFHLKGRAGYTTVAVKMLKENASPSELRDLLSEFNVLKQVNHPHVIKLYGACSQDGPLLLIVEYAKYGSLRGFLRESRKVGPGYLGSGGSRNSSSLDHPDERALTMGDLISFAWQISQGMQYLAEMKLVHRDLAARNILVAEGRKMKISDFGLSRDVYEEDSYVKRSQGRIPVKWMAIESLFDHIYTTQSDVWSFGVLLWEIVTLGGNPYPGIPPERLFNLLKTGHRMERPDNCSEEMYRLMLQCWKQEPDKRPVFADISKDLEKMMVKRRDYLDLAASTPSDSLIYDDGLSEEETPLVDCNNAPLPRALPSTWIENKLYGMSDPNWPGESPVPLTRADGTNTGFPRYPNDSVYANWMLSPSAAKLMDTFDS
Test [4] deals with T2, Serine/threonine-protein kinase RIO1 (Homo sapiens) (UniProt Q9BRS2).
T2 sequence (whole entry): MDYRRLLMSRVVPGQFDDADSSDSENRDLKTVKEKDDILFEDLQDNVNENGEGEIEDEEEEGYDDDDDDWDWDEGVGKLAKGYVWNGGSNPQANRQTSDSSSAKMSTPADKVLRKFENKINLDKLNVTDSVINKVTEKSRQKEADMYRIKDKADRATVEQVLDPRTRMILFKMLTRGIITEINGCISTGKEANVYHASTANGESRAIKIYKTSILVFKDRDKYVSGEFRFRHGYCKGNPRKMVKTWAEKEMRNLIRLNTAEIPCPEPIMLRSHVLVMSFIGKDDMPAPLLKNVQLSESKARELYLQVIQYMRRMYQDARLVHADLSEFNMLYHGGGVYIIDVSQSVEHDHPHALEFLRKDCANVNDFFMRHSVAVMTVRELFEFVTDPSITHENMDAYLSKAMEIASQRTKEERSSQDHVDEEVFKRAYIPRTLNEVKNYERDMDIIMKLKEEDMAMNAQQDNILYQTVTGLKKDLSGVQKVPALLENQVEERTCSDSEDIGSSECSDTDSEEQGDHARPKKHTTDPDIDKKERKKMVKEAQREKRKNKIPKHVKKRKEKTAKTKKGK
Briefly: Competitive binding affinity to RIOK1 (unknown origin) at 10 uM in presence of ATP relative to control.

For test [5], the system named is Tyrosine-protein kinase ABL1 (Homo sapiens), P00519 [T315I]. Briefly: Competitive binding affinity to ABL1 T315I mutant (unknown origin) at 10 uM in presence of ATP relative to control. An outline of the steps: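 In vitro ATP-site competition binding assay across a diverse panel of 128 kinases, with each compound tested at a single concentration. Kinase binding is expressed relative to control.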

For test [6], the target named is NT-3 growth factor receptor (Homo sapiens) (UniProt Q16288). Put plainly: Competitive binding affinity to TRKC (unknown origin) at 10 uM in presence of ATP relative to control.
Sequence of NT-3 growth factor receptor (Homo sapiens) (Q16288 32-839 limits assumed): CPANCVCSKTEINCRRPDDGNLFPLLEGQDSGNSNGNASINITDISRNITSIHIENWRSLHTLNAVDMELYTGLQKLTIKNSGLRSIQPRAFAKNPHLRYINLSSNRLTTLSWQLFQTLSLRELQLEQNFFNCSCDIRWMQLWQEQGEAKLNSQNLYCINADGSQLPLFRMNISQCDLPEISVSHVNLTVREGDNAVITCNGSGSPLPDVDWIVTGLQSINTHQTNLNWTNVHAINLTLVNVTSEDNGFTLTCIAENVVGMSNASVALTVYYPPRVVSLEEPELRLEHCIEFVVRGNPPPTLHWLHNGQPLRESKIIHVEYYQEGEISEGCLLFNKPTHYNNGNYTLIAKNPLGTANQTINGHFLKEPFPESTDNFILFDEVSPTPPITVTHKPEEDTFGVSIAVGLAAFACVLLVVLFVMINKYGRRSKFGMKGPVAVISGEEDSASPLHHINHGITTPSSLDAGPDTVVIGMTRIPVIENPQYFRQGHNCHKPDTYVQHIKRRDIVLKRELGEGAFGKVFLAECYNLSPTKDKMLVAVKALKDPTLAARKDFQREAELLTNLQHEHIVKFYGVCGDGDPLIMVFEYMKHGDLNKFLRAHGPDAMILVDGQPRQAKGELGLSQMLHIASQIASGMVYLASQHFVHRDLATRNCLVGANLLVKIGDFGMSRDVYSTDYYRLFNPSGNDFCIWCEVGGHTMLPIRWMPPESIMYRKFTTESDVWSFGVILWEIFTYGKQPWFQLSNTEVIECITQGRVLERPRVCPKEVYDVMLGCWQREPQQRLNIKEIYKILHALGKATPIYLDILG
Test [7] deals with Activin receptor type-1-like (Homo sapiens) (UniProt P37023). Put plainly: Competitive binding affinity to ACVRL1 (unknown origin) at 10 uM in presence of ATP relative to control.
Sequence of Activin receptor type-1-like (Homo sapiens) (P37023 whole entry): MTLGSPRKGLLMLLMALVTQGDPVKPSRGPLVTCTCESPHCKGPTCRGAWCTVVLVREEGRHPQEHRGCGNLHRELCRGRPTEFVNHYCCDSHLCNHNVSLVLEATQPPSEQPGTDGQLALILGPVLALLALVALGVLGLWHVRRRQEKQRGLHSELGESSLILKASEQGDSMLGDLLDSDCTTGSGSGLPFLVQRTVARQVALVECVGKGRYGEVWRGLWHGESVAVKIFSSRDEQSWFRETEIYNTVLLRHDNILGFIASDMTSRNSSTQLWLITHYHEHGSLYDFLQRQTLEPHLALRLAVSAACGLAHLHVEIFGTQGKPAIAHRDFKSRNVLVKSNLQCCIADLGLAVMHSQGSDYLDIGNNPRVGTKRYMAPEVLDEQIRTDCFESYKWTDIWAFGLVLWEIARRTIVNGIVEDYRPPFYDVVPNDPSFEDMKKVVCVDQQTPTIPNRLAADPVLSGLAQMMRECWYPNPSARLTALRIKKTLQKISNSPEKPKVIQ
For test [8], the target named is Serine/threonine-protein kinase 33 (Homo sapiens) (UniProt Q9BYT3). Briefly: Competitive binding affinity to STK33 (unknown origin) at 10 uM in presence of ATP relative to control.
Sequence of Serine/threonine-protein kinase 33 (Homo sapiens) (Q9BYT3 whole entry, looked up): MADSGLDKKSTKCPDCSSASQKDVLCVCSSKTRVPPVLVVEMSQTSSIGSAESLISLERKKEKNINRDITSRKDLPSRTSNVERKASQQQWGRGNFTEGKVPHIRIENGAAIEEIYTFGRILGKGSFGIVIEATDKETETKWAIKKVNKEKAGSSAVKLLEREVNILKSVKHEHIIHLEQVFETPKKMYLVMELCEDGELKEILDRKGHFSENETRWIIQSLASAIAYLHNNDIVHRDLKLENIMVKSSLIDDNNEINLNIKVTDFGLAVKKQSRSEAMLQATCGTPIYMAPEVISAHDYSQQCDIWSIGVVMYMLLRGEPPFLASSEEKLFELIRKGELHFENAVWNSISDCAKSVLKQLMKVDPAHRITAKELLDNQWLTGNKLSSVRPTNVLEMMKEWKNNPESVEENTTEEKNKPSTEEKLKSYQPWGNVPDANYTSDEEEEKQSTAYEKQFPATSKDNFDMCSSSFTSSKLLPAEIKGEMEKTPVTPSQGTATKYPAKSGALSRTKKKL
For test [9], the target named is T3, Serine/threonine-protein kinase 17A (Homo sapiens) (UniProt Q9UEE5).
T3 sequence (whole entry): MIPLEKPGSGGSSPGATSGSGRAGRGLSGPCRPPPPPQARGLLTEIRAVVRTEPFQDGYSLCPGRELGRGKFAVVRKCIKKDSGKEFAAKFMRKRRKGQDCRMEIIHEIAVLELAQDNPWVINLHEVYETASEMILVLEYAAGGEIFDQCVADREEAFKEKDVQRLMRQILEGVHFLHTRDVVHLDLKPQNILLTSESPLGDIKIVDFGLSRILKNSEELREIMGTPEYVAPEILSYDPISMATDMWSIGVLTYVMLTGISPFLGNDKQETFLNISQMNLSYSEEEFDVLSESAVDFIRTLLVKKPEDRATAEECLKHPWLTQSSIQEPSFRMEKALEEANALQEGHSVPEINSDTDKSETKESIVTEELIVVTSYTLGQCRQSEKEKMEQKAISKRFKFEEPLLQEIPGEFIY
Briefly: Competitive binding affinity to STK17A (unknown origin) at 10 uM in presence of ATP relative to control.

Data on six compounds can be found in ChEMBL document CHEMBL2424622, “Development of amino-pyrimidine inhibitors of c-Jun N-terminal kinase (JNK): kinase profiling guided optimization of a 1,2,3-benzotriazole lead” (Bioorg Med Chem Lett, 2013).

SMILES strings stand for the structures.

Sequence of Serine/threonine-protein kinase N2 (Homo sapiens) (Q16513 whole entry, looked up): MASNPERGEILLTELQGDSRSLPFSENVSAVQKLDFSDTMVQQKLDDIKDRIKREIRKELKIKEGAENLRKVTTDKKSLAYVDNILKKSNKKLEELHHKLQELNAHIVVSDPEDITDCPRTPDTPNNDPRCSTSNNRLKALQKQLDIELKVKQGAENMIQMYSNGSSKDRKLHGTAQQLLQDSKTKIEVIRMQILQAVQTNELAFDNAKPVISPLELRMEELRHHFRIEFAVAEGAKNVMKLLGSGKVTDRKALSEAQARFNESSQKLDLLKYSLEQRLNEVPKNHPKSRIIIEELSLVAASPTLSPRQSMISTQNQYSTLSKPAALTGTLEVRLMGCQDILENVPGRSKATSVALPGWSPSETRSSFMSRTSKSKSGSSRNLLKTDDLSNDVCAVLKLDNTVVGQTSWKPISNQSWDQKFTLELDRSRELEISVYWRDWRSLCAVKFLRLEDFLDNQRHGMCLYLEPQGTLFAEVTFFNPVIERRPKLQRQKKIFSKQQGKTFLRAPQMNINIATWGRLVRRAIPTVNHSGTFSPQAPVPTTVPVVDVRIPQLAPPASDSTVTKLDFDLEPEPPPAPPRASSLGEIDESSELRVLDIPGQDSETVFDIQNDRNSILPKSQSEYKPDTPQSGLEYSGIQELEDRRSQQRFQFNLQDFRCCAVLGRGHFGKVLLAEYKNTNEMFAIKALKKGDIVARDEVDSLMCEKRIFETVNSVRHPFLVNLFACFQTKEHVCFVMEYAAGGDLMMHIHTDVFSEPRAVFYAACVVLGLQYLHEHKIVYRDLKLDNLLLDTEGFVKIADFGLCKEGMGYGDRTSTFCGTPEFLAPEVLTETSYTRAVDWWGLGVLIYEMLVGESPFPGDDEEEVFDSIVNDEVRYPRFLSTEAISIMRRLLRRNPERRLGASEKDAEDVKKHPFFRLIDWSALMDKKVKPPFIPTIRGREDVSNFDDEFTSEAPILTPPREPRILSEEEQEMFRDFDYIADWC

For the compound `O[C@H]1CC[C@H](Nc2nccc(-n3ccc4ccccc43)n2)CC1`, the inhibition in [1] was less than 50%; in test [2], 95%; in test [3] it was less than 50%; in test [4], less than 50%; in test [5], less than 50%; in test [6], less than 50%. Also, the inhibition in test [7] and in test [8] was less than 50% throughout.

As for `O[C@H]1CC[C@H](Nc2nccc(-n3nnc4ccccc43)n2)CC1`, the inhibition in [1] was 69%; in test [2], 98%; in test [3], less than 50%; in test [4], less than 50%; in test [5], less than 50%; in test [6], less than 50%. The inhibition in test [7] is less than 50%; in [8] it was 75%.

For the compound `O=C([C@H]1CC[C@H](Nc2nccc(-n3nnc4ccccc43)n2)CC1)N1CCOCC1`, in test [9], the inhibition was 97%.

Consider `O[C@H]1CC[C@H](Nc2nccc(-n3ncc4ccccc43)n2)CC1`, for which the inhibition in test [1] was less than 50%; in test [2], 96%; in test [3] it was less than 50%; in test [4], less than 50%; in test [5], less than 50%; in test [6] it was less than 50%. Moreover, the results for the inhibition in [7] and in test [8] were less than 50% and 78%, respectively.

As for `O[C@H]1CC[C@H](Nc2nccc(-c3n[nH]c4ccccc34)n2)CC1`, the inhibition in test [1] was 67%; in test [3], 94%; in [5], 96%; in test [6] it was 99%; in [9], 100%; in [7], less than 50%. The inhibition in [8] came out at 98%.

In the case of `N[C@H]1CC[C@H](Nc2nccc(-n3nnc4ccccc43)n2)CC1`, the inhibition in test [9] turned out to be 100%.

The inhibition is the relative decrease from the control value, in per cent.
